The source made the active and inactive calls. No cut-off for these calls is given here.
Experiments:
[1] = target: Bcr/Abl fusion protein (Homo sapiens) (UniProt P00519+P11274); test: Inhibition of BCR/ABL p210 autophosphorylation in human K562 cells at 0.2 to 10 uM after 2 hrs by Western blot analysis; assay type: cell-based
Method in brief: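 Exponentially growing K562 cells were treated for 2 h with rising compound concentrations, diluted from 10 mM DMSO stocks via 1000× DMSO working stocks, or with DMSO vehicle. Lysates were run on 10% SDS–PAGE. Blots were probed sequentially for phospho-BCR-ABL and total BCR-ABL, detected with infrared-dye secondaries, and quantified by densitometry. The phospho signal was normalized to total, with % inhibition relative to vehicle.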

[2] = Aqueous solubility of the compound; assay type: physicochemical; settings: buffer
K562 = test: Growth inhibition of human K562 cells expressing p210Bcr/Abl after 96 hrs by trypan blue exclusion assay; assay type: functional, cell-based; settings: K562, 96 h
Method in brief: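 K562 cells were kept in RPMI with 10% FBS and penicillin–streptomycin at 37 °C under 5% CO2. Cells were seeded at 1 × 10^5 cells/mL with a range of compound concentrations, using DMSO as the negative control. After 96 h, viability was counted by Trypan blue exclusion and expressed as percent of DMSO control to derive GI50.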

Bcr/Abl fusion protein [3] = target: T1, Bcr/Abl fusion protein (Homo sapiens, UniProt P00519); test: Inhibition of BCR/ABL p210 autophosphorylation in human K562 cells after 2 hrs by Western blot analysis; assay type: cell-based
DU-145 = test: Growth inhibition of human DU145 cells after 96 hrs by trypan blue exclusion assay; assay type: functional; settings: DU-145, 96 h
[4] = Aqueous solubility of the compound
Bcr/Abl fusion protein [5] = target: T1, Bcr/Abl fusion protein; test: Inhibition of Bcr-Abl after 20 mins by autoradiography; assay type: protein assay
Method in brief: (§1)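 Kinase reactions were started by adding 1 µg recombinant substrate with unlabelled and 32P-labelled ATP. They ran 20 min at 30 °C and were stopped with 2× Laemmli buffer, then boiled 2 min and resolved on 12% SDS–PAGE. Substrate phosphorylation bands on autoradiograms were quantified by densitometry and plotted against log drug concentration. IC50 came from sigmoidal variable-slope nonlinear regression.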

[6] = target: Epidermal growth factor receptor (Homo sapiens, UniProt P00533); test: Inhibition of EGFR by immunoprecipitation assay
[7] = target: Serine/threonine-protein kinase PLK1 (Homo sapiens, UniProt P53350); test: Inhibition of GST-tagged recombinant PLK1 after 20 mins by autoradiography; method in brief: as §1
[8] = target: Tyrosine-protein kinase Lyn (Homo sapiens, UniProt P07948); test: Inhibition of GST-tagged recombinant LynB after 20 mins by autoradiography; method in brief: as §1
[9] = target: Proto-oncogene tyrosine-protein kinase Src (Homo sapiens, UniProt P12931); test: Inhibition of GST-tagged recombinant Src after 20 mins by autoradiography; method in brief: as §1
[10] = target: Cyclin-dependent kinase 1 (Homo sapiens, UniProt P06493); test: Inhibition of GST-tagged recombinant CDK1 after 20 mins by autoradiography; method in brief: as §1
[11] = target: Receptor tyrosine-protein kinase erbB-2 (Homo sapiens, UniProt P04626); test: Inhibition of ErbB2 by immunoprecipitation assay
Chain of Receptor tyrosine-protein kinase erbB-2 (P04626 whole entry): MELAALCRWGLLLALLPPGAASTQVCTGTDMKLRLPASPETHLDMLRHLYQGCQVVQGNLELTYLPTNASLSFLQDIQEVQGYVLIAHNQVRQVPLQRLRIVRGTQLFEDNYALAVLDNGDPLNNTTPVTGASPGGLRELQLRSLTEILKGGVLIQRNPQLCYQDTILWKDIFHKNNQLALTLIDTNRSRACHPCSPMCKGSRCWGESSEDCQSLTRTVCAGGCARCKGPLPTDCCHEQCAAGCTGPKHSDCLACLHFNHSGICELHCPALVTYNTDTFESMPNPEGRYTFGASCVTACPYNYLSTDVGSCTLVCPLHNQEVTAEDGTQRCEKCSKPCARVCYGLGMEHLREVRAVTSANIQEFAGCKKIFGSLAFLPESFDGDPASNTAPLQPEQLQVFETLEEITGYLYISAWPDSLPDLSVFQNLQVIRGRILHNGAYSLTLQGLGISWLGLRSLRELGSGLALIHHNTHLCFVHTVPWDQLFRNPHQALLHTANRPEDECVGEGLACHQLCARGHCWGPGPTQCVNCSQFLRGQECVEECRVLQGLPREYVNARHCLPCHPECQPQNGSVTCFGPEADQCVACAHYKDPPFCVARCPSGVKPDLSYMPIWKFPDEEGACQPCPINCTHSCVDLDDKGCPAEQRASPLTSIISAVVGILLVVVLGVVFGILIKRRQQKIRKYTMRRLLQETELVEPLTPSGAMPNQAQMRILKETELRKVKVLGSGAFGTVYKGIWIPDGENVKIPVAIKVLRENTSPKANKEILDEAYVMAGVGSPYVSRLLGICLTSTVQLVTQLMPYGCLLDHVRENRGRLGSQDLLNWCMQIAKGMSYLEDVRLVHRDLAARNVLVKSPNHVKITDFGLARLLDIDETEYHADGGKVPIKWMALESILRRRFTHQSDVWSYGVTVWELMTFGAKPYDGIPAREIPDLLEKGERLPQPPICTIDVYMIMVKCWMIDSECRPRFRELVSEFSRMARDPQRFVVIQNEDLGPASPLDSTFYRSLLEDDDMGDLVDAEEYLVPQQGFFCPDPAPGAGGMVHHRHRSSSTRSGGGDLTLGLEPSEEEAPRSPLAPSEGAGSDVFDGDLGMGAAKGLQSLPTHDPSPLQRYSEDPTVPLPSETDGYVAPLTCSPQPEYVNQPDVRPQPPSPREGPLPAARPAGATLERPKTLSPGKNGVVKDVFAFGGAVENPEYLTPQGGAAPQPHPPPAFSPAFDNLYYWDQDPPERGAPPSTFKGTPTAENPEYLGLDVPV

Chain of Bcr/Abl fusion protein (Homo sapiens) (P00519 whole entry, looked up, the tested form may be a part): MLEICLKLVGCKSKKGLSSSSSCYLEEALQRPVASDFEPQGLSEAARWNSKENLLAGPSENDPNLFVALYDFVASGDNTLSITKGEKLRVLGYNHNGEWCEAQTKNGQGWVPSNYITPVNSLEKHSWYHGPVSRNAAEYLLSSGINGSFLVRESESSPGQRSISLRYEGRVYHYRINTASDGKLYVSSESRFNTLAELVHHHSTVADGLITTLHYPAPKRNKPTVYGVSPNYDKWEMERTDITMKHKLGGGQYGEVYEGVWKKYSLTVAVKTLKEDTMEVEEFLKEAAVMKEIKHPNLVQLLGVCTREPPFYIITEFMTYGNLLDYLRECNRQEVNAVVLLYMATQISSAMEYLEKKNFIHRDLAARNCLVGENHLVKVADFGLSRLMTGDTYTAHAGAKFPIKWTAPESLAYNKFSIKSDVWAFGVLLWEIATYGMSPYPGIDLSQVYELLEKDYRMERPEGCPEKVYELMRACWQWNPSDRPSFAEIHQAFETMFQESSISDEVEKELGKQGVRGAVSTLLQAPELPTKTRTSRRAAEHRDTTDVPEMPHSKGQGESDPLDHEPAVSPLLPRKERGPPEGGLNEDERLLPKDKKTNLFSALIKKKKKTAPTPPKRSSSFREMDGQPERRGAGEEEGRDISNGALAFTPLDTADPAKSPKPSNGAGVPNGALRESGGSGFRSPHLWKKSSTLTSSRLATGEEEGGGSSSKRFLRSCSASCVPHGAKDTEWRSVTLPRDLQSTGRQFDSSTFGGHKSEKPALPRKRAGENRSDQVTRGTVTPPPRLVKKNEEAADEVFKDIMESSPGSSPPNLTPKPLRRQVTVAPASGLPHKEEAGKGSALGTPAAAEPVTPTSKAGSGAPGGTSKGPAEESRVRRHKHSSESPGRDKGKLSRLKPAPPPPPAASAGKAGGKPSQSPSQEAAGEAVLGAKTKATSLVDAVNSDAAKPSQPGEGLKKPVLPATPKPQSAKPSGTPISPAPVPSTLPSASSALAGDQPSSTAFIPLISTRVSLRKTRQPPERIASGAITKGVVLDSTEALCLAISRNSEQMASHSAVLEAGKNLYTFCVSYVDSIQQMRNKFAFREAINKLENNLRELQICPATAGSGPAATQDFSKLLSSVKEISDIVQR
Chain of Bcr/Abl fusion protein (Homo sapiens) (P11274 whole entry, looked up, the tested form may be a part): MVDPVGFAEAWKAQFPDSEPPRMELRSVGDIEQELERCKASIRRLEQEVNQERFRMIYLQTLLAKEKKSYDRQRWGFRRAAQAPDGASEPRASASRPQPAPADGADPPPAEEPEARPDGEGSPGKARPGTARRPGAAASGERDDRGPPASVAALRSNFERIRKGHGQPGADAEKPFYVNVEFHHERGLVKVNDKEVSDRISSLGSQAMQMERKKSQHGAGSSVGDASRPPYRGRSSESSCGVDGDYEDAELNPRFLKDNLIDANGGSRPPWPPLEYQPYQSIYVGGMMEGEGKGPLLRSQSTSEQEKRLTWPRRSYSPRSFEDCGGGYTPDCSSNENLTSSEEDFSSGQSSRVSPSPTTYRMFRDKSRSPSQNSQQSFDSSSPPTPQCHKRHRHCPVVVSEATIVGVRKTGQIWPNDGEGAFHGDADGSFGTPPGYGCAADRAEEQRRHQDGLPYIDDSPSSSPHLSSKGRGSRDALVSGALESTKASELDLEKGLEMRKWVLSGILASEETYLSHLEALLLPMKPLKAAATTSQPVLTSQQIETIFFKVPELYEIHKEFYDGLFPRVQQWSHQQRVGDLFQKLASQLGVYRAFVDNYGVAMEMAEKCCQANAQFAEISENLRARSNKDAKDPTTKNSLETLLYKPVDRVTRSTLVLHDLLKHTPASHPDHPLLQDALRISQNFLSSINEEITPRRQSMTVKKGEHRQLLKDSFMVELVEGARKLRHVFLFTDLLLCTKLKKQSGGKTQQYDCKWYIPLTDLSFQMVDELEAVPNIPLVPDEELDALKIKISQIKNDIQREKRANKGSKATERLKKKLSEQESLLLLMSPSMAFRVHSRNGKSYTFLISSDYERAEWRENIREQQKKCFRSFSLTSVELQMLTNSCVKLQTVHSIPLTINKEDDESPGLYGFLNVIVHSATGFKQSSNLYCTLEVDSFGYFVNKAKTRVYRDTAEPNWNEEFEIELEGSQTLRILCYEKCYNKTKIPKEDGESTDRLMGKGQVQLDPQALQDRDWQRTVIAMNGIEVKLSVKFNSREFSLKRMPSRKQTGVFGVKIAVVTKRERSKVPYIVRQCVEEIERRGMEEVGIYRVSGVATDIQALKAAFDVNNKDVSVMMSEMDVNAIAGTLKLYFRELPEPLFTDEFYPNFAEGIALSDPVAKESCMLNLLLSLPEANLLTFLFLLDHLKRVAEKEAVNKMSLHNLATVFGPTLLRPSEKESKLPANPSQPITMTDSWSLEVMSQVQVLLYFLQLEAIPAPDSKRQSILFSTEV
T1 sequence (P00519 whole entry, the tested form may be a part): as the sequence (P00519 whole entry, looked up, the tested form may be a part) above
T1 sequence (P11274 whole entry, further chain, the tested form may be a part): as the sequence (P11274 whole entry, looked up, the tested form may be a part) above
Chain of Serine/threonine-protein kinase PLK1 (P53350 whole entry): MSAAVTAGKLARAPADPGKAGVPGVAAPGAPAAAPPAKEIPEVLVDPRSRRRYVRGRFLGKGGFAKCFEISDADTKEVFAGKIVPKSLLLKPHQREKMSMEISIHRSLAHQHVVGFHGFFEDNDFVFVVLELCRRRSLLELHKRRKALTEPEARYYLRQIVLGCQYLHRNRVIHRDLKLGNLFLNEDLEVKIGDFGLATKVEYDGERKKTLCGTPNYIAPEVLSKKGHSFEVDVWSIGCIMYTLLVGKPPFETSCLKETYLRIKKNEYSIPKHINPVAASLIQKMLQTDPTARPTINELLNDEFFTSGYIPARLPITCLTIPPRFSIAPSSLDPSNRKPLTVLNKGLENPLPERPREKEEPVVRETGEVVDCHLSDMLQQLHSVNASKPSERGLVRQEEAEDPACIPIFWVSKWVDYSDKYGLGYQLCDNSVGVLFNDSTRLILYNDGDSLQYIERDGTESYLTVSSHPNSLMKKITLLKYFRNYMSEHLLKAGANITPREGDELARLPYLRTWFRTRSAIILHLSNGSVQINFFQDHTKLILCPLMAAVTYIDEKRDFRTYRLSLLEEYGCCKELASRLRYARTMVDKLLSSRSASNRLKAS
Chain of Tyrosine-protein kinase Lyn (P07948 whole entry): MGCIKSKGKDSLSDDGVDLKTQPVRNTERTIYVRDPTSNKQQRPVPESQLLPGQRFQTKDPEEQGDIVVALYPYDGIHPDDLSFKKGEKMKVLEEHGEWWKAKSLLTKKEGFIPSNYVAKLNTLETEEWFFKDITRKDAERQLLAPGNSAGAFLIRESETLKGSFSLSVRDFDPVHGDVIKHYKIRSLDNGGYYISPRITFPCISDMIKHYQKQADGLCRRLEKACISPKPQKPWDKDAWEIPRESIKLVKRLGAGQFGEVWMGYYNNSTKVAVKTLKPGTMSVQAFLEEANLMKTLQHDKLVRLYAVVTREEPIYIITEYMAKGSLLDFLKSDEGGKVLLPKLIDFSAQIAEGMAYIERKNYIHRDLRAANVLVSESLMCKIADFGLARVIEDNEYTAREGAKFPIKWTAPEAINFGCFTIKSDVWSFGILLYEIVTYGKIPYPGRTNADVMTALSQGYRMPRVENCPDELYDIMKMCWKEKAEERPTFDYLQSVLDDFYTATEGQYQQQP

Row | SMILES | inhibition [1] | solubility [2] | IC50 (K562) | IC50 (Bcr/Abl fusion protein [3]) | GI50 (DU-145) | solubility [4] | GI50 (K562) | IC50 (Bcr/Abl fusion protein [5]) | IC50 [6] | IC50 [7] | IC50 [8] | IC50 [9] | IC50 [10] | IC50 [11]
1 | COC(=O)c1ccc(C(=O)/C(=C\c2ccc(F)c([N+](=O)[O-])c2)SCc2ccc(Br)cc2)cc1 | Active | < 1000 µg/mL | 300 nM | 750 nM | – | – | – | – | – | – | – | – | – | –
2 | O=C(/C(=C\c1ccc(F)c([N+](=O)[O-])c1)SCc1ccc(Br)cc1)c1ccc(C(=O)N2CCN(CCO)CC2)cc1 | Active | > 10000 µg/mL | 500 nM | 500 nM | 750 nM | > 10000 µg/mL | < 250 nM | – | – | – | – | – | – | –
3 | O=C(O)c1ccc(C(=O)/C(=C\c2ccc(Cl)c([N+](=O)[O-])c2)SCc2ccc(Br)cc2)cc1 | – | < 1000 µg/mL | 700 nM | 10000 nM | 500 nM | – | 1000 nM | – | – | – | – | – | – | –
4 | O=C(O)c1ccc(C(=O)/C(=C\c2ccc(Br)c([N+](=O)[O-])c2)SCc2ccc(Cl)cc2)cc1 | – | < 1000 µg/mL | 600 nM | 2500 nM | < 1000 nM | – | < 1000 nM | – | – | – | – | – | – | –
5 | O=C(/C(=C\c1ccc(F)c([N+](=O)[O-])c1)SCc1ccc(F)cc1)c1ccc(F)cc1 | – | < 1000 µg/mL | 600 nM | 2500 nM | 1000 nM | – | < 1000 nM | – | – | – | – | – | – | –
6 | O=C(O)c1ccc(C(=O)/C(=C\c2ccc(Cl)c([N+](=O)[O-])c2)SCc2ccc(F)cc2)cc1 | – | < 1000 µg/mL | 500 nM | 2500 nM | 1000 nM | – | < 1000 nM | – | – | – | – | – | – | –
7 | O=C(O)c1ccc(C(=O)/C(=C\c2ccc(F)c([N+](=O)[O-])c2)SCc2ccc(C(F)(F)F)cc2)cc1 | Active | < 1000 µg/mL | 400 nM | 200 nM | 1000 nM | – | < 1000 nM | – | – | – | – | – | – | –
8 | O=C(O)c1ccc(C(=O)/C(=C\c2ccc(Br)c([N+](=O)[O-])c2)SCc2ccc(Br)cc2)cc1 | – | < 1000 µg/mL | 900 nM | 10000 nM | 1000 nM | – | < 1000 nM | – | – | – | – | – | – | –
9 | CCN(CC)CCNC(=O)c1ccc(C(=O)/C(=C\c2ccc(F)c([N+](=O)[O-])c2)SCc2ccc(Br)cc2)cc1 | – | > 10000 µg/mL | 500 nM | 500 nM | – | > 10000 µg/mL | – | – | – | – | – | – | – | –
10 | COc1cc(/C=C(/SCc2ccc(Br)cc2)C(=O)c2ccc(C(=O)O)cc2)ccc1F | – | < 1000 µg/mL | 20000 nM | > 20000 nM | 1000 nM | – | 1000 nM | – | – | – | – | – | – | –
11 | O=C(O)c1ccc(C(=O)/C(=C\c2ccc(Br)c([N+](=O)[O-])c2)SCc2ccc(F)cc2)cc1 | – | < 1000 µg/mL | 400 nM | 15000 nM | 1000 nM | – | < 1000 nM | – | – | – | – | – | – | –
12 | O=C(O)c1ccc(C(=O)/C(=C\c2ccc(O)c(Br)c2)SCc2ccc(Br)cc2)cc1 | – | < 1000 µg/mL | 35000 nM | > 20000 nM | 25000 nM | – | 25000 nM | – | – | – | – | – | – | –
13 | CN1CCN(CCNC(=O)c2ccc(C(=O)/C(=C\c3ccc(F)c([N+](=O)[O-])c3)SCc3ccc(Br)cc3)cc2)CC1 | Active | > 10000 µg/mL | 2500 nM | 2500 nM | 1000 nM | > 10000 µg/mL | 1000 nM | – | – | – | – | – | – | –
14 | O=C(/C(=C\c1ccc(F)c([N+](=O)[O-])c1)SCc1ccc(F)cc1)c1ccc(C(=O)N2CCN(CCO)CC2)cc1 | Active | > 10000 µg/mL | 500 nM | 500 nM | – | > 10000 µg/mL | – | – | – | – | – | – | – | –

The remaining lines, values ahead:

Row | inhibition [1] | solubility [2] | IC50 (K562) | IC50 (Bcr/Abl fusion protein [3]) | GI50 (DU-145) | solubility [4] | GI50 (K562) | IC50 (Bcr/Abl fusion protein [5]) | IC50 [6] | IC50 [7] | IC50 [8] | IC50 [9] | IC50 [10] | IC50 [11] | SMILES
15 | – | < 1000 µg/mL | 500 nM | 2500 nM | 50000 nM | – | 10000 nM | – | – | – | – | – | – | – | O=C(O)c1ccc(C(=O)/C(=C\c2ccc(F)c([N+](=O)[O-])c2)SCc2ccc(Cl)cc2)cc1
16 | Active | < 1000 µg/mL | 300 nM | 500 nM | 1000 nM | – | < 1000 nM | 750 nM | > 20000 nM | > 50000 nM | 17000 nM | 13200 nM | > 50000 nM | > 10000 nM | O=C(O)c1ccc(C(=O)/C(=C\c2ccc(F)c([N+](=O)[O-])c2)SCc2ccc(Br)cc2)cc1
17 | – | < 1000 µg/mL | 400 nM | 2500 nM | 1000 nM | – | < 1000 nM | – | – | – | – | – | – | – | O=C(O)c1ccc(C(=O)/C(=C\c2ccc(F)c([N+](=O)[O-])c2)SCc2ccc(Cl)cc2Cl)cc1
18 | – | < 1000 µg/mL | 600 nM | 2500 nM | 1000 nM | – | < 1000 nM | – | – | – | – | – | – | – | O=C(O)c1ccc(C(=O)/C(=C\c2ccc(Br)c([N+](=O)[O-])c2)SCc2ccc(Cl)cc2Cl)cc1
19 | – | < 1000 µg/mL | 400 nM | 2500 nM | 1000 nM | – | < 1000 nM | – | – | – | – | – | – | – | O=C(O)c1ccc(C(=O)/C(=C\c2ccc(F)c([N+](=O)[O-])c2)SCc2ccc(F)cc2)cc1
20 | – | < 1000 µg/mL | 500 nM | 10000 nM | 1000 nM | – | 1000 nM | – | – | – | – | – | – | – | O=C(O)c1ccc(C(=O)/C(=C\c2ccc(F)c([N+](=O)[O-])c2)SCc2ccccc2Cl)cc1
21 | – | < 1000 µg/mL | 500 nM | 10000 nM | 1000 nM | – | < 1000 nM | – | – | – | – | – | – | – | O=C(O)c1ccc(C(=O)/C(=C\c2ccc(Cl)c([N+](=O)[O-])c2)SCc2ccc(Cl)cc2)cc1
